# Tested on: Fibroblast
# Assay: Multiplex assay against human fibroblast
# Type: toxicity, cell-based
# Procedure, shortened: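 Per cents of healthy-nucleus cells form the tubulin, mitochondrial-mass and membrane-permeability phenotype values. Live cells were stained at seeding with Hoechst33342, BioTracker Green Microtubule Cytoskeleton Dye, MitoTracker Red and Annexin V Alexa Fluor 680. After compound addition they were imaged on a CQ1 microscope at 37°C and 5% CO2, and CellPathfinder machine-learning gating split them into Hoechst high-intensity objects or normal cells, normal cells into healthy, pyknosed or fragmented nuclei, and pyknosed cells into mitotic or apoptotic.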
# [1] = 12 h, 1 µM, compound concentration 1 uM, replicate 1
# [2] = 12 h, 1 µM, compound concentration 1 uM, replicate 2
# [3] = 12 h, 10 µM, compound concentration 10 uM, replicate 1
# [4] = 12 h, 10 µM, compound concentration 10 uM, replicate 2
# [5] = 24 h, 1 µM, compound concentration 1 uM, replicate 1
# [6] = 24 h, 1 µM, compound concentration 1 uM, replicate 2
# [7] = 24 h, 10 µM, compound concentration 10 uM, replicate 1
# [8] = 24 h, 10 µM, compound concentration 10 uM, replicate 2
# [9] = 48 h, 1 µM, compound concentration 1 uM, replicate 1
# [10] = 48 h, 1 µM, compound concentration 1 uM, replicate 2
# [11] = 48 h, 10 µM, compound concentration 10 uM, replicate 1
# [12] = 48 h, 10 µM, compound concentration 10 uM, replicate 2
smiles,measurement,setting,value
C=CC(=O)Nc1ccc2ncnc(Nc3ccc(OCc4cccc(F)c4)c(Cl)c3)c2c1.Cc1ccc(S(=O)(=O)O)cc1,Population Apoptotic (%),[1],53%
same,Population Fragmented Nuclei (%),[1],25%
same,Population Healthy Nuclei (%),[1],37%
same,Population Hoechst High Intensity Objects (%),[1],7%
same,Population Membrane Permeable-Phenotype (%),[1],28%
same,Population Mitochondria Different-Phenotype (%),[1],9%
same,Population Mitotic Cells (%),[1],46%
same,Population Normal (%),[1],92%
same,Population Pyknosed Nuclei (%),[1],36%
same,Population Tubulin-Different-Phenotype (%),[1],26%
same,Total Cell Count,[1],120
same,Population Apoptotic (%),[2],50%
same,Population Fragmented Nuclei (%),[2],6%
same,Population Healthy Nuclei (%),[2],84%
same,Population Hoechst High Intensity Objects (%),[2],5%
same,Population Membrane Permeable-Phenotype (%),[2],3%
same,Population Mitotic Cells (%),[2],50%
same,Population Normal (%),[2],94%
same,Population Pyknosed Nuclei (%),[2],8%
same,Population Tubulin-Different-Phenotype (%),[2],29%
same,Total Cell Count,[2],77
same,Population Apoptotic (%),[3],77%
same,Population Fragmented Nuclei (%),[3],27%
same,Population Healthy Nuclei (%),[3],38%
same,Population Hoechst High Intensity Objects (%),[3],15%
same,Population Membrane Permeable-Phenotype (%),[3],15%
same,Population Mitochondria Different-Phenotype (%),[3],7%
same,Population Mitotic Cells (%),[3],22%
same,Population Normal (%),[3],84%
same,Population Pyknosed Nuclei (%),[3],33%
same,Population Tubulin-Different-Phenotype (%),[3],27%
same,Total Cell Count,[3],122
same,Population Apoptotic (%),[4],75%
same,Population Fragmented Nuclei (%),[4],14%
same,Population Healthy Nuclei (%),[4],79%
same,Population Hoechst High Intensity Objects (%),[4],10%
same,Population Membrane Permeable-Phenotype (%),[4],4%
same,Population Mitochondria Different-Phenotype (%),[4],22%
same,Population Mitotic Cells (%),[4],25%
same,Population Normal (%),[4],89%
same,Population Pyknosed Nuclei (%),[4],6%
same,Population Tubulin-Different-Phenotype (%),[4],16%
same,Total Cell Count,[4],69
same,Population Apoptotic (%),[5],65%
same,Population Fragmented Nuclei (%),[5],26%
same,Population Healthy Nuclei (%),[5],42%
same,Population Hoechst High Intensity Objects (%),[5],9%
same,Population Membrane Permeable-Phenotype (%),[5],31%
same,Population Mitochondria Different-Phenotype (%),[5],2%
same,Population Mitotic Cells (%),[5],34%
same,Population Normal (%),[5],90%
same,Population Pyknosed Nuclei (%),[5],31%
same,Population Tubulin-Different-Phenotype (%),[5],40%
same,Total Cell Count,[5],123
same,Population Apoptotic (%),[6],55%
same,Population Fragmented Nuclei (%),[6],4%
same,Population Healthy Nuclei (%),[6],84%
same,Population Hoechst High Intensity Objects (%),[6],5%
same,Population Membrane Permeable-Phenotype (%),[6],2%
same,Population Mitochondria Different-Phenotype (%),[6],8%
same,Population Mitotic Cells (%),[6],44%
same,Population Normal (%),[6],94%
same,Population Pyknosed Nuclei (%),[6],10%
same,Population Tubulin-Different-Phenotype (%),[6],33%
same,Total Cell Count,[6],90
same,Population Apoptotic (%),[7],61%
same,Population Fragmented Nuclei (%),[7],31%
same,Population Healthy Nuclei (%),[7],39%
same,Population Hoechst High Intensity Objects (%),[7],8%
same,Population Membrane Permeable-Phenotype (%),[7],37%
same,Population Mitochondria Different-Phenotype (%),[7],9%
same,Population Mitotic Cells (%),[7],38%
same,Population Normal (%),[7],91%
same,Population Pyknosed Nuclei (%),[7],28%
same,Population Tubulin-Different-Phenotype (%),[7],48%
same,Total Cell Count,[7],118
same,Population Apoptotic (%),[8],53%
same,Population Fragmented Nuclei (%),[8],12%
same,Population Healthy Nuclei (%),[8],69%
same,Population Hoechst High Intensity Objects (%),[8],6%
same,Population Membrane Permeable-Phenotype (%),[8],14%
same,Population Mitochondria Different-Phenotype (%),[8],24%
same,Population Mitotic Cells (%),[8],46%
same,Population Normal (%),[8],93%
same,Population Pyknosed Nuclei (%),[8],18%
same,Population Tubulin-Different-Phenotype (%),[8],32%
same,Total Cell Count,[8],77
same,Population Apoptotic (%),[9],64%
same,Population Fragmented Nuclei (%),[9],34%
same,Population Healthy Nuclei (%),[9],48%
same,Population Hoechst High Intensity Objects (%),[9],8%
same,Population Membrane Permeable-Phenotype (%),[9],28%
same,Population Mitochondria Different-Phenotype (%),[9],0%
same,Population Mitotic Cells (%),[9],35%
same,Population Normal (%),[9],91%
same,Population Pyknosed Nuclei (%),[9],16%
same,Population Tubulin-Different-Phenotype (%),[9],26%
same,Total Cell Count,[9],112
same,Population Apoptotic (%),[10],50%
same,Population Fragmented Nuclei (%),[10],31%
same,Population Healthy Nuclei (%),[10],65%
same,Population Hoechst High Intensity Objects (%),[10],14%
same,Population Membrane Permeable-Phenotype (%),[10],18%
same,Population Mitochondria Different-Phenotype (%),[10],8%
same,Population Mitotic Cells (%),[10],50%
same,Population Normal (%),[10],85%
same,Population Pyknosed Nuclei (%),[10],2%
same,Population Tubulin-Different-Phenotype (%),[10],41%
same,Total Cell Count,[10],106
same,Population Apoptotic (%),[11],81%
same,Population Fragmented Nuclei (%),[11],40%
same,Population Healthy Nuclei (%),[11],50%
same,Population Hoechst High Intensity Objects (%),[11],18%
same,Population Membrane Permeable-Phenotype (%),[11],17%
same,Population Mitochondria Different-Phenotype (%),[11],9%
same,Population Mitotic Cells (%),[11],18%
same,Population Normal (%),[11],81%
same,Population Pyknosed Nuclei (%),[11],8%
same,Population Tubulin-Different-Phenotype (%),[11],49%
same,Total Cell Count,[11],154
same,Population Apoptotic (%),[12],100%
same,Population Fragmented Nuclei (%),[12],22%
same,Population Healthy Nuclei (%),[12],76%
same,Population Hoechst High Intensity Objects (%),[12],11%
same,Population Membrane Permeable-Phenotype (%),[12],12%
same,Population Mitochondria Different-Phenotype (%),[12],3%
same,Population Mitotic Cells (%),[12],0%
same,Population Normal (%),[12],88%
same,Population Pyknosed Nuclei (%),[12],1%
same,Population Tubulin-Different-Phenotype (%),[12],6%
same,Total Cell Count,[12],86

# — ChEMBL document CHEMBL4689842, “EUbOPEN Chemogenomics Library wave 1” (2021)
